Columns and labels:
Assay type in all cases: functional
HL-60 [1] = assay: Concentration required to cause lethality in human leukemia cancer HL-60 cell line by 50% after 120 hours; determined by MTT assay; conditions: HL-60, 120 h
In short: (§1)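 Cells (DMEM for HCT-116, SK-MEL-2, A549; RPMI 1640 for HL-60, MCF-7; 10% FBS) were seeded at 1000-1500 per well and precultured 1 day. Methanesulfonate-salt drug was added as 10-fold serial dilutions from a 2 μM working solution, six wells per concentration. MTT absorbance was read at 544 nm after 120 h at 37 °C against T0 plates. LC50 is 50% reduction of initial cell number; values are the mean of ≥3 independent determinations.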

HCT-116 [2] = assay: Concentration required to cause lethality in human colon cancer HCT116 cell line by 50% after 120 hours; determined by MTT assay; conditions: HCT-116, 120 h; in short: as §1
A549 [3] = assay: Concentration required to inhibit human […] lung cancer A549 cell growth by 50% after 120 hours; determined by MTT assay; conditions: A549, 120 h
In short: (§2)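 Cells (A549, HCT-116, SK-MEL-2 in DMEM; HL-60, MCF-7 in RPMI 1640; 10% FBS) seeded at 1000-1500/well, six wells per concentration, and precultured 1 day. Added 2 µM working solution and 10-fold serial dilutions, or vehicle. MTT read at 544 nm after 120 h at 37 °C, with T0 reference plates. GI50 is 50% of control growth; ≥3 independent runs.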

SK-MEL-2 [4] = assay: Concentration required to inhibit the growth of human malenoma cancer SK-MEL-2 cell line by 50% after 120 hours; determined by MTT assay; conditions: SK-MEL-2, 120 h; in short: as §2
MCF7 [5] = assay: Concentration required to cause lethality in human breast cancer MCF-7 cell line by 50% after 120 hours; determined by MTT assay; conditions: MCF7, 120 h; in short: as §1
HCT-116 [6] = assay: Concentration required to inhibit the growth of human colon cancer HCT116 cell line by 50% to initial after 120 hours; determined using MTT assay; conditions: HCT-116, 120 h
SK-MEL-2 [7] = assay: Concentration required to cause lethality in human malenoma cancer SK-MEL-2 cell line by 50% after 120 hrs; determined by MTT assay; conditions: SK-MEL-2, 120 h; in short: as §1
MCF7 [8] = assay: Concentration required to inhibit the growth of human breast cancer MCF-7 cell line by 50% after 120 hours; determined by MTT assay; conditions: MCF7, 120 h; in short: as §2
HL-60 [9] = assay: Concentration required to inhibit the growth of human leukemia cancer HL-60 cell line by 50% after 120 hours; determined by MTT assay; conditions: HL-60, 120 h; in short: as §2
A549 [10] = assay: Concentration required to cause lethality in human […] lung cancer A549 cell line by 50% after 120 hours; determined by MTT assay; conditions: A549, 120 h; in short: as §1
A549 [11] = assay: Concentration required for inhibition of human […] lung cancer A549 cell growth by 50%, after 120 hours; determined by MTT assay; conditions: A549, 120 h; in short: as §2

SMILES | LC50 (HL-60 [1]) | LC50 (HCT-116 [2]) | GI50 (A549 [3]) | GI50 (SK-MEL-2 [4]) | LC50 (MCF7 [5]) | GI50 (HCT-116 [6]) | LC50 (SK-MEL-2 [7]) | GI50 (MCF7 [8]) | GI50 (HL-60 [9]) | LC50 (A549 [10]) | GI50 (A549 [11]) | CC50 (HL-60 [1]; read-out: LC50 (the source's name))
COc1ccc2nc3cc(Cl)ccc3c(NCCCN3CCN(CCCNc4ccc5ncn6c7ccccc7c(=O)c4c56)CC3)c2c1 | > 1000 nM | > 1000 nM | 8 nM | 300 nM | > 1000 nM | 3.8 nM | > 1000 nM | 400 nM | 400 nM | > 1000 nM |  | 
CN(CCCNc1ccc2ncn3c4ccccc4c(=O)c1c23)CCCN1C(=O)c2cccc3cc([N+](=O)[O-])cc(c23)C1=O | 500 nM | 220 nM | 25 nM | 150 nM | > 1000 nM | 8 nM | > 1000 nM | 50 nM | 120 nM | 500 nM |  | 
Nc1cc2c3c(cccc3c1)C(=O)N(CCCN1CCN(CCCNc3ccc4ncn5c6ccccc6c(=O)c3c45)CC1)C2=O | 450 nM | 80 nM |  | 15 nM | > 1000 nM | 2.2 nM | 750 nM | 32 nM | 5 nM | 100 nM | 2.5 nM | 
O=C1c2cccc3cc([N+](=O)[O-])cc(c23)C(=O)N1CCCN1CCN(CCCNc2ccc3ncn4c5ccccc5c(=O)c2c34)CC1 | 33 nM | 32 nM | 0.6 nM | 4 nM | > 1000 nM | 0.5 nM | 60 nM | 3.2 nM | 3.5 nM | 35 nM |  | 
CN(C)CCN1C(=O)c2cccc3cc([N+](=O)[O-])cc(c23)C1=O [MITONAFIDE] |  |  | 65 nM | 150 nM |  | 250 nM |  | 245 nM | 45 nM |  |  | 400 nM

Reference: ChEMBL document CHEMBL1140308, “A new synthetic agent with potent but selective cytotoxic activity against cancer” (2005)
